Data from ChEMBL document CHEMBL1125418, “Antimycobacterial activity of a series of pyrazinoic acid esters” (1992).
In brackets after ≈: the same amount, converted by molar mass.

Legend:
[1] = test system: Mycobacterium tuberculosis; experiment: In vitro activity against Mycobacterium strain BUR (Mycobacterium tuberculosis); format: functional
Outline: (§1)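 Agar dilution in compartmented plates of Middlebrook 7H10 agar with 10% OADC, adjusted to pH 5.8 or pH 6.6. Twofold compound dilutions spanned 200–3.12 µg/mL. Plates were made 24–48 h ahead and held at 4 °C. MIC (µg/mL) was the lowest concentration giving 99% (2 log) growth inhibition.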

[2] = test system: Mycobacterium kansasii; experiment: In vitro activity against Mycobacterium strain SWK (Mycobacterium kansasii); format: functional
Outline: (§2)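 Agar dilution MIC against pyrazinamide-resistant clinical isolates on Middlebrook 7H10 agar with 10% OADC at pH 5.8 or pH 6.6. Serial 2-fold dilutions span 200–3.12 µg/mL in compartmented plates made 24–48 h ahead and stored at 4 °C. Each isolate has a drug-free control. Plates were incubated at 37 °C for 4 weeks. MIC is the lowest concentration giving 99% (2 log) growth inhibition.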

[3] = test system: Mycobacterium tuberculosis; experiment: In vitro activity against Mycobacterium strain BAK (Mycobacterium tuberculosis); format: functional
[4] = test system: Mycobacterium tuberculosis; experiment: In vitro activity against Mycobacterium. tuberculosis (strain type-H37Rv) at pH 5.8; format: functional
[5] = test system: Mycobacterium kansasii; experiment: In vitro activity against Mycobacterium. kansasii (strain type-SWK)at pH 6.6; format: functional
Outline: (§3)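 MIC for pyrazinamide-resistant isolate SWK by agar dilution in Middlebrook 7H10 with 10% OADC at pH 6.6. Serial 2-fold dilutions run 200–3.12 µg/mL in compartmented plates prepared 24–48 h in advance and stored at 4 °C. A drug-free control is included. Plates were held at 37 °C for 4 weeks. The endpoint is 99% (2 log) inhibition of growth.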

[6] = test system: Mycobacterium tuberculosis; experiment: In vitro activity against Mycobacterium strain GLA (Mycobacterium tuberculosis); format: functional
[7] = test system: Mycobacterium tuberculosis; experiment: (§4) In vitro activity against Mycobacterium strain DOU (Mycobacterium tuberculosis); format: functional; outline: as §1
[8] = test system: Mycobacterium tuberculosis; experiment: In vitro activity against Mycobacterium. tuberculosis (strain type-BUR)at pH 5.8; format: functional
[9] = test system: Mycobacterium kansasii; experiment: In vitro activity against Mycobacterium strain SCH (Mycobacterium kansasii); format: functional; outline: as §2
[10] = test system: Mycobacterium tuberculosis; experiment: In vitro activity against Mycobacterium strain SMA (Mycobacterium tuberculosis); format: functional; settings: Mycobacterium tuberculosis; read-out: MIC
[11] = test system: Mycobacterium tuberculosis; experiment: In vitro activity against Mycobacterium strain DUB (Mycobacterium tuberculosis); format: functional; settings: Mycobacterium tuberculosis; read-out: MIC
[12] = test system: Mycobacterium tuberculosis; experiment: In vitro activity against Mycobacterium. tuberculosis (strain type-BUR)at pH 6.6; format: functional
Outline: (§5)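 Twofold serial dilutions (200–3.12 µg/mL) in 7H10 agar with 10% OADC enrichment at pH 6.6, in compartmented plates. Plates were stored at 4 °C and used within 24–48 h. A no-drug compartment served as control for each isolate. Plates were incubated for 4 weeks at 37 °C. MIC was the lowest concentration giving 99% (2 log) growth inhibition.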

[13] = test system: Mycobacterium tuberculosis; experiment: In vitro activity against Mycobacterium strain ATCC 35828 (Mycobacterium tuberculosis); format: functional; outline: as §1
[14] = test system: Mycobacterium tuberculosis; experiment: In vitro activity against Mycobacterium. tuberculosis (strain type-ATCC 35828)at pH 5.8; format: functional
Outline: (§6)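 Middlebrook 7H10 agar plus 10% OADC at pH 5.8 in compartmented plates, with serial twofold dilutions from 200 to 3.12 µg/mL. Plates were prepared 24–48 h before use and stored at 4 °C. A drug-free compartment was included per isolate. Incubation was 37 °C for 4 weeks. MIC was the lowest level producing 99% (2 log) inhibition of growth.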

[15] = test system: Mycobacterium tuberculosis; experiment: In vitro activity against Mycobacterium. tuberculosis (strain type-H37Rv) at pH 6.6; format: functional
[16] = test system: Mycobacterium tuberculosis; experiment: In vitro activity against Mycobacterium strain MCQ (Mycobacterium tuberculosis); format: functional; outline: as §1
[17] = test system: Mycobacterium tuberculosis; experiment: In vitro activity against Mycobacterium strain LEL (Mycobacterium tuberculosis); format: functional
[18] = test system: Mycobacterium tuberculosis; experiment: In vitro activity against Mycobacterium. tuberculosis (strain type-ATCC 35828)at pH 6.6; format: functional; outline: as §5
[19] = test system: Mycobacterium tuberculosis; experiment: In vitro activity against Mycobacterium strain DOL (Mycobacterium tuberculosis); format: functional; settings: Mycobacterium tuberculosis; read-out: MIC
[20] = test system: Mycobacterium tuberculosis; experiment: In vitro activity against Mycobacterium strain WOO (Mycobacterium tuberculosis); format: functional; outline: as §1
[21] = test system: Mycobacterium tuberculosis; experiment: In vitro activity against Mycobacterium strain ING (Mycobacterium tuberculosis); format: functional; outline: as §1
[22] = test system: Mycobacterium tuberculosis; experiment: In vitro activity against Mycobacterium strain CES (Mycobacterium tuberculosis); format: functional; outline: as §1
[23] = test system: Mycobacterium kansasii; experiment: In vitro activity against Mycobacterium. kansasii (strain type-SWK)at pH 5.8; format: functional
Outline: (§7)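 Pyrazinamide-resistant isolate SWK tested on Middlebrook 7H10 agar plus 10% OADC adjusted to pH 5.8. Compartmented plates hold 2-fold dilutions from 200 to 3.12 µg/mL, prepared 24–48 h before use and kept at 4 °C, with a drug-free compartment. Incubation was 37 °C for 4 weeks. MIC is the lowest level causing 99% (2 log) growth inhibition.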

[24] = test system: Mycobacterium kansasii; experiment: In vitro activity against Mycobacterium. kansasii (strain type-SWK).at pH 5.8; format: functional; outline: as §7
[25] = test system: Mycobacterium kansasii; experiment: In vitro activity against Mycobacterium. kansasii (strain type-SWK).at pH 6.6; format: functional; outline: as §3
[26] = test system: Mycobacterium tuberculosis; experiment: In vitro inhibitory activity against Mycobacterium strain ING (Mycobacterium tuberculosis); format: functional; outline: as §1
[27] = test system: Mycobacterium tuberculosis; experiment: as §4
[28] = test system: Mycobacterium tuberculosis; experiment: In vitro inhibitory activity against Mycobacterium tuberculosis (strain type-ATCC 35828) at pH 5.8; format: functional; outline: as §6
[29] = test system: Mycobacterium kansasii; experiment: In vitro activity inhibitory against Mycobacterium. kansasii (strain type-SWK) at pH 5.8; format: functional; outline: as §7
[30] = test system: Mycobacterium tuberculosis; experiment: In vitro inhibitory activity against Mycobacterium strain LEL (Mycobacterium tuberculosis); format: functional; outline: as §1
[31] = test system: Mycobacterium tuberculosis; experiment: In vitro inhibitory activity against Mycobacterium strain DUB (Mycobacterium tuberculosis)
[32] = test system: Mycobacterium tuberculosis; experiment: In vitro inhibitory activity against Mycobacterium tuberculosis (strain type-BUR) at pH 6.6; format: functional; outline: as §5
[33] = test system: Mycobacterium tuberculosis; experiment: In vitro inhibitory activity against Mycobacterium strain GLA (Mycobacterium tuberculosis); format: functional; outline: as §1
[34] = test system: Mycobacterium tuberculosis; experiment: In vitro activity against Mycobacterium strains on SMA (Mycobacterium tuberculosis)
[35] = test system: Mycobacterium tuberculosis; experiment: In vitro inhibitory activity against Mycobacterium tuberculosis (strain type-BUR) at pH 5.8
[36] = test system: Mycobacterium tuberculosis; experiment: In vitro inhibitory activity against Mycobacterium tuberculosis (strain type-H37Rv) at pH 5.8; format: functional; outline: as §6
[37] = test system: Mycobacterium tuberculosis; experiment: In vitro inhibitory activity against Mycobacterium strain BUR (Mycobacterium tuberculosis)
[38] = test system: Mycobacterium tuberculosis; experiment: In vitro activity against Mycobacterium strains on DOL (Mycobacterium tuberculosis)
[39] = test system: Mycobacterium tuberculosis; experiment: In vitro inhibitory activity against Mycobacterium strains on BAK (Mycobacterium tuberculosis)
[40] = test system: Mycobacterium tuberculosis; experiment: In vitro inhibitory activity against Mycobacterium strain WOO (Mycobacterium tuberculosis)
[41] = test system: Mycobacterium tuberculosis; experiment: In vitro inhibitory activity against Mycobacterium tuberculosis (strain type-ATCC 35828)at pH 6.6; format: functional; outline: as §5
[42] = test system: Mycobacterium tuberculosis; experiment: In vitro inhibitory activity against Mycobacterium strain MCQ (Mycobacterium tuberculosis)
[43] = test system: Mycobacterium kansasii; experiment: In vitro inhibitory activity inhibitory against Mycobacterium. kansasii (strain type-SWK) at pH 6.6; format: functional; outline: as §3
[44] = test system: Mycobacterium tuberculosis; experiment: In vitro inhibitory activity against Mycobacterium tuberculosis (strain type-H37Rv) at pH 6.6; format: functional
[45] = Mycobacterium tuberculosis, read-out: MIC

| SMILES | MIC [1] [µg/mL] | MIC [2] [µg/mL] | MIC [6] [µg/mL] | MIC [7] [µg/mL] | MIC [9] [µg/mL] | MIC [10] [µg/mL] | MIC [11] [µg/mL] | MIC [12] [µg/mL] | MIC [13] [µg/mL] | MIC [14] [µg/mL] | MIC [15] [µg/mL] | MIC [16] [µg/mL] | MIC [18] [µg/mL] | MIC [19] [µg/mL] | MIC [21] [µg/mL] | MIC [22] [µg/mL] | MIC [24] [µg/mL] | MIC [4, 45] [µg/mL] | MIC [25] [µg/mL] | MIC [8, 45] [µg/mL] | further results |
| --- | --- | --- | --- | --- | --- | --- | --- | --- | --- | --- | --- | --- | --- | --- | --- | --- | --- | --- | --- | --- | --- |
| Cc1ccc(OC(=O)c2cnccn2)cc1 | 12.5 (≈ 58.4 µM) | 12.5 (≈ 58.4 µM) | 6.25 (≈ 29.2 µM) | 12.5 (≈ 58.4 µM) | 12.5 (≈ 58.4 µM) | 25 (≈ 117 µM) | 25 (≈ 117 µM) | 100 (≈ 467 µM) | 12.5 (≈ 58.4 µM) | 12.5 (≈ 58.4 µM) | 25 (≈ 117 µM) | 6.25 (≈ 29.2 µM) | 200 (≈ 934 µM) | 6.25 (≈ 29.2 µM) | 25 (≈ 117 µM) | 12.5 (≈ 58.4 µM) |  |  |  |  | MIC [3]: 12.5 µg/mL (≈ 58.4 µM); MIC [4]: 12.5 µg/mL (≈ 58.4 µM); MIC [5]: 200 µg/mL (≈ 934 µM); MIC [8]: 12.5 µg/mL (≈ 58.4 µM); MIC [17]: 12.5 µg/mL (≈ 58.4 µM); MIC [20]: 25 µg/mL (≈ 117 µM); MIC [23]: 12.5 µg/mL (≈ 58.4 µM) |
| CCCOC(=O)c1cnccn1 | < 3.12 | 6.25 (≈ 37.6 µM) | 6.25 (≈ 37.6 µM) | < 3.12 | 12.5 (≈ 75.2 µM) | < 3.12 | < 3.12 |  | 6.25 (≈ 37.6 µM) | 6.25 (≈ 37.6 µM) | 25 (≈ 150 µM) | < 3.12 | 25 (≈ 150 µM) | < 3.12 | < 3.12 | < 3.12 | < 3.12 | < 3.12 | 12.5 (≈ 75.2 µM) | < 3.12 | MIC [3, 45]: < 3.12 µg/mL; MIC [17, 45]: 6.25 µg/mL (≈ 37.6 µM) |
| NC(=O)c1cnccn1 [PYRAZINAMIDE] |  | > 200 |  |  | > 200 |  |  |  | > 200 |  |  |  |  |  |  |  |  |  |  |  | MIC [26]: 12.5 µg/mL (≈ 102 µM); MIC [27]: 25 µg/mL (≈ 203 µM); MIC [28]: > 200 µg/mL; MIC [29]: > 200 µg/mL; MIC [30]: > 200 µg/mL; MIC [31]: 50 µg/mL (≈ 406 µM); MIC [32]: 200 µg/mL (≈ 1620 µM); MIC [33]: 12.5 µg/mL (≈ 102 µM); MIC [34]: 50 µg/mL (≈ 406 µM); MIC [35]: 25 µg/mL (≈ 203 µM); MIC [36]: 12.5 µg/mL (≈ 102 µM); MIC [37]: 25 µg/mL (≈ 203 µM); MIC [38]: 25 µg/mL (≈ 203 µM); MIC [39]: 50 µg/mL (≈ 406 µM); MIC [40]: 50 µg/mL (≈ 406 µM); MIC [41]: > 200 µg/mL; MIC [42]: 25 µg/mL (≈ 203 µM); MIC [43]: > 200 µg/mL; MIC [44]: >200 µg/mL |
| O=C(OC(C(F)(F)F)C(F)(F)F)c1cnccn1 |  |  |  |  |  |  |  |  |  | 200 (≈ 730 µM) |  |  |  |  |  |  |  |  |  | 100 (≈ 365 µM) |  |
| O=C(Oc1c(F)c(F)c(F)c(F)c1F)c1cnccn1 |  |  |  |  |  |  |  |  |  | 12.5 (≈ 43.1 µM) |  |  | 100 (≈ 345 µM) |  |  |  | 25 (≈ 86.2 µM) | 12.5 (≈ 43.1 µM) | > 200 |  | MIC [15, 45]: 100 µg/mL (≈ 345 µM) |
| O=C(Oc1ccc(-c2ccccc2)cc1)c1cnccn1 |  |  |  |  |  |  |  | 50 (≈ 181 µM) |  | 25 (≈ 90.5 µM) |  |  | 100 (≈ 362 µM) |  |  |  | 25 (≈ 90.5 µM) | 6.25 (≈ 22.6 µM) | 100 (≈ 362 µM) |  |  |
